Consider three compounds from publication PMC5593424 (Bioorganic & medicinal chemistry letters, 2017).

In test [1] the target is T1, eIF4A (Homo sapiens, UniProt P60842). The test is described as follows: fluorescence-dequenching eIF4A helicase assay. It is filed as biochemical. To be noted: 100 µM compound, relative to DMSO control, eIF4B and ATP. The procedure, abridged: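 RNA unwinding assay: a fluorescently labelled RNA strand is annealed to a template beside a black-hole quencher. Adding eIF4A, eIF4B and ATP releases the strand and dequenches the fluorophore. A large excess of blank template prevents reannealing. Test compounds used at 100 μM.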
T1 sequence (P60842 whole entry): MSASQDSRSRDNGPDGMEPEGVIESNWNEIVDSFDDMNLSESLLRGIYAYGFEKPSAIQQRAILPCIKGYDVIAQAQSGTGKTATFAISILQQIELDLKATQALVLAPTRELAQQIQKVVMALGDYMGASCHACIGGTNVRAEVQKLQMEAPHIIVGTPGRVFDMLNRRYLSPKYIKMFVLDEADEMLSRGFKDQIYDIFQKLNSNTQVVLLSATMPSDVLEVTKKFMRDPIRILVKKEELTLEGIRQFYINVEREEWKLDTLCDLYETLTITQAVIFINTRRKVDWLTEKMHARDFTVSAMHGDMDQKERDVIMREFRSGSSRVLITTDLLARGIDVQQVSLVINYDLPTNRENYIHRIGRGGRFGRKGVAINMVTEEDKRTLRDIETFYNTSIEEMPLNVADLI

Test [2] deals with A549 lung cancer cells. The test is described as follows: MTT cytotoxicity, A549. To be noted: 8-point dose response. It counts as cell-based. In short, it runs like this: (§1)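 Cells exposed to an 8-point dose-response of test compound; viability read by MTT. Percent survival plotted against compound concentration on semi-log axes, and LD50 taken from that curve.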
The conditions of test [3]: cited from earlier work.
Test [4] has as its system MDA-MA-468 breast cancer cells. The test is described as follows: MTT cytotoxicity, MDA-MA-468. It counts as cell-based. To be noted: MDA-MA-468, MTT, 8-point dose response. In short, it runs like this:
as §1

Test [5] concerns the target T1, eIF4A. The test is described as follows: malachite green eIF4A ATPase assay. It counts as biochemical. To be noted: for inhibition of eIF4A ATPase activity (IC50): 8-point dose-response, 500 nM eIF4A, 250 µM ATP.
Test [6] addresses DDX39A (Homo sapiens, UniProt O00148). Briefly: ATPase dose-response against DDX39A. It counts as biochemical. To be noted: 8-point dose-response.
The subject of test [7] is NCI-60 panel. The note with it: cited from earlier work.

pKi: −log10 of the molar value.

Sequence of DDX39A (O00148 whole entry, species assumed): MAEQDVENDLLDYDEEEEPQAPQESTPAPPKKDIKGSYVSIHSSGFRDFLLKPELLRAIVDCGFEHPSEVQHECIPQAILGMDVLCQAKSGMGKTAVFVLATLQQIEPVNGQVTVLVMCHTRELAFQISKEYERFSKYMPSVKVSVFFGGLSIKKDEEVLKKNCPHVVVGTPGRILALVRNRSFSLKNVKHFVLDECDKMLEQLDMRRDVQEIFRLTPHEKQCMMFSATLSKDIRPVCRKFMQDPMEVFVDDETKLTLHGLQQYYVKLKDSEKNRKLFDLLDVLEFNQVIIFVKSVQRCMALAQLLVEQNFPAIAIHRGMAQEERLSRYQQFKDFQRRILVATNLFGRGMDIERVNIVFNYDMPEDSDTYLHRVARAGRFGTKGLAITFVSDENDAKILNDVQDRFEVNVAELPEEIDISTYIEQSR

Take `C[C@H]1C[C@@]2(O[C@H]3C[C@H]4[C@@H]5CC[C@H]6C[C@H](O)CC[C@]6(C)[C@H]5[C@@H](O)C[C@]4(C)[C@H]3[C@@]2(C)O)OC1(C)C` [Compound 3, hippuristanol, reference compound]: the “inhibition of eIF4A helicase activity” value in test [1] is listed as “near complete inhibition”.
Usually pKi stands for −log10 of the Ki, conventionally taken in molar units. Consider `C=C1CC[C@@](C)(c2cc(Br)c(C)cc2O)[C@H]1C` [Compound 2, allolaurinterol], for which the results for the LD50 in test [2] and in test [4] were 41.4 µM and 31.7 µM, respectively. The “inhibition of eIF4A helicase activity” value in test [1] is “near complete inhibition”. For the same compound, in test [3], the antibiotic activity entry is reported as “antibiotic activity”. In addition, in test [5], the pKi was 5.41. In addition, the “inhibition of eIF4A ATPase activity (IC50)” value in test [5] was “single-digit”.
As to `CC(C)=C[C@@H]1C[C@H](C)c2c(O)cc(C)c3c2C1=C(C)C(=O)C3=O` [Compound 1, elisabatin A], the LD50 in test [2] came out at 40.2 µM; in test [4] it was 35.2 µM. The “inhibition of eIF4A ATPase activity (IC50)” value in test [5] is on record as “single-digit”. The “inhibition of DDX39A” value in test [6] is reported as “modest inhibition”. Further, the “activity against the NCI-60 panel” value in test [7] is on record as “only modest activity”.
